Measured values from ChEMBL document CHEMBL3865809, “2-Indolylmethylenebenzofuranones as first effective inhibitors of ABCC2” (Eur J Med Chem, 2016).

Experiments:
[1] = biological target: T1, ATP-binding cassette sub-family C member 2 (Homo sapiens, UniProt Q92887); test: Inhibition of ABCC2 (unknown origin) expressed in MDCK2 cells assessed as inhibition of calcein-AM efflux measured after 30 mins in presence of ABCB1 inhibitor GF120918 and ABCC1 inhibitor MK-571 by flow cytometry; type: cell-based, MDCK-II
[2] = Cytotoxicity against wild-type MDCK2 cells measured after 72 hrs by MTT assay; type: toxicity, cell-based, Canis lupus familiaris, MDCK-II; settings: dog
How it was run: (§1)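 MTT assay in parental and ABCC2-transfected MDCKII cells. Cells were seeded so that they stayed below confluence over 72 h at 37 °C, then exposed to compound from […] for 72 h. MTT at 5 mg/mL was added for 3 h. Formazan was dissolved in DMSO/isopropanol 1:1, and A570 was read and corrected at 690 nm. Mean ± SD of at least three independent experiments; DMSO-only controls run in parallel.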

[3] = Cytotoxicity against MDCK2 cells expressing ABCC2 measured after 72 hrs by MTT assay; type: toxicity, cell-based, Canis lupus familiaris, MDCK-II; settings: dog; how it was run: as §1
[4] = biological target: T1, ATP-binding cassette sub-family C member 2; test: Inhibition of ABCC2 (unknown origin) expressed in human Flp-InTM-293 cells assessed as inhibition of calcein-AM efflux at 5 uM measured after 30 mins in presence of ABCB1 inhibitor GF120918 and ABCC1 inhibitor MK-571 by flow cytometry; type: cell-based; settings: 0.5 h
How it was run: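 A confirmatory calcein-AM efflux assay was run the same way in Flp-In-293 cells stably transfected with ABCC2 (pcDNA5-FRT-ABCC2 plus pOG44, by electroporation) and in parental Flp-In-293 cells. Fluorescence was read by flow cytometry, with % inhibition computed against the parental line.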

[5] = biological target: T1, ATP-binding cassette sub-family C member 2; test: Inhibition of ABCC2 (unknown origin) expressed in MDCK2 cells assessed as inhibition of calcein-AM efflux at 5 uM measured after 30 mins in presence of ABCB1 inhibitor GF120918 and ABCC1 inhibitor MK-571 by flow cytometry; type: cell-based; settings: mdck-ii, 0.5 h
How it was run: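 Parental and ABCC2-transfected MDCKII cells were seeded at 3 × 10³ cells/well and grown 48 h at 37 °C in 5% CO2. They were then loaded with 25 nM calcein-AM in the presence of GF120918 and […] MK-571. Intracellular fluorescence was read by flow cytometry in the 525/50 nm channel, collecting ≥5000 events.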

T1 sequence (Q92887 whole entry): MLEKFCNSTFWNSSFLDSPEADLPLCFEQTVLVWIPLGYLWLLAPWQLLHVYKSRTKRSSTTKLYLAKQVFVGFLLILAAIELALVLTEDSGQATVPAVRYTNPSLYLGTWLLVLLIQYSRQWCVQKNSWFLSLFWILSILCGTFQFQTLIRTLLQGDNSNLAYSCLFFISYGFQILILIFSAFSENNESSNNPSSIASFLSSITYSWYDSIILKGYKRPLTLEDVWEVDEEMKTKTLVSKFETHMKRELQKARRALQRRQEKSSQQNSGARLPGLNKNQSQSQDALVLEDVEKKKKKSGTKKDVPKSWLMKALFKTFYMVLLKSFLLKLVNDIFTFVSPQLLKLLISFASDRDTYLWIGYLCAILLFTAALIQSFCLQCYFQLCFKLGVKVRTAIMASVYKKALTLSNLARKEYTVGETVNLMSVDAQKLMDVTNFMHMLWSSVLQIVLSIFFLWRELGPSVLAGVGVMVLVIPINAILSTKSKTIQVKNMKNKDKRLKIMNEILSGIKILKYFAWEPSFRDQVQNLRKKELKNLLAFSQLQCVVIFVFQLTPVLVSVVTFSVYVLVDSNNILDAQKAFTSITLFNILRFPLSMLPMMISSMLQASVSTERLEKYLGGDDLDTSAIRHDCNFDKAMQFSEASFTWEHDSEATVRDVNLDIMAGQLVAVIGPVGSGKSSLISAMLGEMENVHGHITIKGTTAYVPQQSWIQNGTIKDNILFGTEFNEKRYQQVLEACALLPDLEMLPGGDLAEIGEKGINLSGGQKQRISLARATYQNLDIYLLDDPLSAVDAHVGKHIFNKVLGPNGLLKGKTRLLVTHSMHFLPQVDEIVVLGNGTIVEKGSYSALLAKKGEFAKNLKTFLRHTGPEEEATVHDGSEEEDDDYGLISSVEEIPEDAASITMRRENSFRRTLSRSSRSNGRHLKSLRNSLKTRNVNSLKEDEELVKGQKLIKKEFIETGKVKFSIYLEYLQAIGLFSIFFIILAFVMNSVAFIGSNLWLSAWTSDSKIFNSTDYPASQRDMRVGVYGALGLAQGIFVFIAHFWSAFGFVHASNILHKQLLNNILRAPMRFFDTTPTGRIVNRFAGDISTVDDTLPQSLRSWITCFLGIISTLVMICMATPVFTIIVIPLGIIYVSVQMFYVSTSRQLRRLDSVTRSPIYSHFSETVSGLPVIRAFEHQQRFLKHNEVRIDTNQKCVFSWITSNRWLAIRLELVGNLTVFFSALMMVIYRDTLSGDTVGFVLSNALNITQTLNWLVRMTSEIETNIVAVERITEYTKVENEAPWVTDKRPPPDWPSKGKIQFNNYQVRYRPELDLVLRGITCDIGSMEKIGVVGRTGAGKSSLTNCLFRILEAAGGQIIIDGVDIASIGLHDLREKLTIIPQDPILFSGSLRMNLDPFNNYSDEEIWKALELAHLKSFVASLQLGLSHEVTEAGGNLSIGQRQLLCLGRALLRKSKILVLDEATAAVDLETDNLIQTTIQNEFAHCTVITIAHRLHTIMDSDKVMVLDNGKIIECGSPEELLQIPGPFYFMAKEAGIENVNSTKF

COc1ccc2c(c1)c(/C=C1\Oc3cc(O)cc(O)c3C1=O)cn2CC1CCCCC1
IC50 [1]: 4.1 µM | IC50 at 72 h [2]: > 50 µM | IC50 at 72 h [3]: > 50 µM | inhibition (INH) [4]: Active | inhibition (INH) [5]: Active

Cn1c(/C=C2\Oc3cc(O)cc(O)c3C2=O)cc2ccccc21
IC50 [1]: 11.1 µM | inhibition (INH) [4]: Active | inhibition (INH) [5]: Active

O=C1/C(=C/c2cn(Cc3ccccc3)c3ccccc23)Oc2cc(O)cc(O)c21
IC50 [1]: 12.2 µM | inhibition (INH) [4]: Active | inhibition (INH) [5]: Active

COc1ccc2c(c1)c(/C=C1\Oc3cc(O)cc(O)c3C1=O)cn2Cc1cccc(Br)c1
IC50 [1]: 7.3 µM | inhibition (INH) [4]: Active | inhibition (INH) [5]: Active

O=C1/C(=C/c2cn(CC3CCCCC3)c3ccc(Br)cc23)Oc2cc(O)cc(O)c21
IC50 [1]: 15.8 µM | inhibition (INH) [4]: Active | inhibition (INH) [5]: Active

CCCCn1c(C)c(/C=C2\Oc3cc(O)cc(O)c3C2=O)c2ccccc21
IC50 [1]: 11.4 µM | inhibition (INH) [4]: Active | inhibition (INH) [5]: Active

CCCCn1cc(/C=C2\Oc3cc(O)cc(O)c3C2=O)c2cc(Br)ccc21
IC50 [1]: 15.4 µM | inhibition (INH) [4]: Active | inhibition (INH) [5]: Active

CCCCn1c(/C=C2\Oc3cc(O)cc(O)c3C2=O)c(C)c2ccccc21
IC50 [1]: 8.2 µM | inhibition (INH) [4]: Active | inhibition (INH) [5]: Active

O=C1/C(=C/c2cn(Cc3cccc(Br)c3)c3ccccc23)Oc2cc(O)cc(O)c21
IC50 [1]: 14.4 µM | inhibition (INH) [4]: Active | inhibition (INH) [5]: Active

O=C1/C(=C/c2cn(CC3CCCCC3)c3ccccc23)Oc2cc(O)cc(O)c21
IC50 [1]: 10.5 µM | inhibition (INH) [4]: Active | inhibition (INH) [5]: Active

CCCCn1cc(/C=C2\Oc3cc(O)cc(O)c3C2=O)c2cccc(C)c21
IC50 [1]: 4.5 µM | IC50 at 72 h [2]: > 50 µM | IC50 at 72 h [3]: > 50 µM | inhibition (INH) [4]: Active | inhibition (INH) [5]: Active

CCCCn1cc(/C=C2\Oc3cc(O)cc(O)c3C2=O)c2cccc(OC)c21
IC50 [1]: 6.3 µM | inhibition (INH) [4]: Active | inhibition (INH) [5]: Active

COc1cccc(Cn2cc(/C=C3\Oc4cc(O)cc(O)c4C3=O)c3ccccc32)c1
IC50 [1]: 17.5 µM | inhibition (INH) [4]: Active | inhibition (INH) [5]: Active

CCCCn1cc(/C=C2\Oc3cc(O)cc(O)c3C2=O)c2cc(C)ccc21
IC50 [1]: 4.8 µM | IC50 at 72 h [2]: > 50 µM | IC50 at 72 h [3]: > 50 µM | inhibition (INH) [4]: Active | inhibition (INH) [5]: Active

CC(C)=CCn1cc(/C=C2\Oc3cc(O)cc(O)c3C2=O)c2ccccc21
IC50 [1]: 10.6 µM | inhibition (INH) [4]: Active | inhibition (INH) [5]: Active

CCCCn1cc(/C=C2\Oc3cc(O)cc(O)c3C2=O)c2cc(OC)ccc21
IC50 [1]: 13.9 µM | inhibition (INH) [4]: Active | inhibition (INH) [5]: Active

CCCCn1c(/C=C2\Oc3cc(O)cc(O)c3C2=O)cc2ccccc21
IC50 [1]: 9 µM | inhibition (INH) [4]: Active | inhibition (INH) [5]: Active

CCn1cc(/C=C2\Oc3cc(O)cc(O)c3C2=O)c2cc(Br)ccc21
IC50 [1]: 17.8 µM | inhibition (INH) [4]: Active | inhibition (INH) [5]: Active

Cn1cc(/C=C2\Oc3cc(O)cc(O)c3C2=O)c2cc(Br)ccc21
IC50 [1]: 4.5 µM | IC50 at 72 h [2]: > 50 µM | IC50 at 72 h [3]: > 50 µM | inhibition (INH) [4]: Active | inhibition (INH) [5]: Active
